According to article PMC4002122 (Chemical Research in Toxicology, 2014):

Tests used:
Format in all cases: in vitro ADME
Conditions in all cases: 250 μM substrate, 5 μg protein, 60 min, 37 °C
UGT1A1 = biological target: T1, UGT1A1 (Homo sapiens, UniProt P22309); experiment: Screening of recombinant UGT1A1 for glucuronidation activity
T1 sequence (P22309 26-533): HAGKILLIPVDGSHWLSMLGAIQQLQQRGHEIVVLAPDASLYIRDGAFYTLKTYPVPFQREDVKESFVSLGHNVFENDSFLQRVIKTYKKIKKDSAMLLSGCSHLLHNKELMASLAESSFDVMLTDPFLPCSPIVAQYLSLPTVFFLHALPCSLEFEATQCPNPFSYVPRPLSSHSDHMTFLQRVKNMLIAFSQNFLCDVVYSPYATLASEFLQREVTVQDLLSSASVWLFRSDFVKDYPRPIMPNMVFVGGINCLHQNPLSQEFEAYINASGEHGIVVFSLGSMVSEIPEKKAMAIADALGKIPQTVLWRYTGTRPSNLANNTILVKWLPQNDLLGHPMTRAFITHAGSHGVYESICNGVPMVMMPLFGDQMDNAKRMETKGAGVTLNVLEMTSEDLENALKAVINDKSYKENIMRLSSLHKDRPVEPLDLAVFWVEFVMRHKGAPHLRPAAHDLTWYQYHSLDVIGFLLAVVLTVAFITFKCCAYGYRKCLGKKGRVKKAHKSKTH
Procedure, shortened: (§1)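 UGT1A1, 1A3, 1A4 and 1A6–1A10 were His-tagged and expressed in baculovirus-infected Sf9 cells; UGT2B4, 2B7, 2B15 and 2B17 were commercial membranes run per supplier protocol. 5 μg membrane protein with 250 μM substrate, 2 mM UDP-GlcUA, Tris–HCl pH 7.4, MgCl2, saccharolactone, 2% DMSO; 37 °C, 60 min; no-substrate controls. Products measured by HPLC-UV/vis; β-glucuronidase hydrolysis separated O- from carboxyl glucuronides.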

UGT2B15 = biological target: T2, UGT2B15 (Homo sapiens, UniProt P54855); experiment: Screening of recombinant UGT2B15 for glucuronidation activity
T2 sequence (P54855 24-530): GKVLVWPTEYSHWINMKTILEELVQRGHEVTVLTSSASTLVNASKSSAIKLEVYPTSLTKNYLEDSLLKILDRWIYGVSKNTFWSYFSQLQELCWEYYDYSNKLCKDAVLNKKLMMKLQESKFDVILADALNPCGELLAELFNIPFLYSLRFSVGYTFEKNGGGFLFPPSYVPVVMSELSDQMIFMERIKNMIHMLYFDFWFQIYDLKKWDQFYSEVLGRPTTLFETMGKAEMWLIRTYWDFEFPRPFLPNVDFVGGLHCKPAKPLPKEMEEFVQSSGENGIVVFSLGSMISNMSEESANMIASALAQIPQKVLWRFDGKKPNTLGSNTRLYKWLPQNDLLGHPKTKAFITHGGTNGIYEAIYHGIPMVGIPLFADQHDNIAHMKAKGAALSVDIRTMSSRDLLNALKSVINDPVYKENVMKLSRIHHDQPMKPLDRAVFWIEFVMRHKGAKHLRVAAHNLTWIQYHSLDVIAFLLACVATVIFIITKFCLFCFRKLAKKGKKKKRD
Procedure, shortened: as §1

UGT2B4 = biological target: T3, UGT2B4 (Homo sapiens, UniProt P06133); experiment: Screening of recombinant UGT2B4 for glucuronidation activity
T3 sequence (P06133 24-528): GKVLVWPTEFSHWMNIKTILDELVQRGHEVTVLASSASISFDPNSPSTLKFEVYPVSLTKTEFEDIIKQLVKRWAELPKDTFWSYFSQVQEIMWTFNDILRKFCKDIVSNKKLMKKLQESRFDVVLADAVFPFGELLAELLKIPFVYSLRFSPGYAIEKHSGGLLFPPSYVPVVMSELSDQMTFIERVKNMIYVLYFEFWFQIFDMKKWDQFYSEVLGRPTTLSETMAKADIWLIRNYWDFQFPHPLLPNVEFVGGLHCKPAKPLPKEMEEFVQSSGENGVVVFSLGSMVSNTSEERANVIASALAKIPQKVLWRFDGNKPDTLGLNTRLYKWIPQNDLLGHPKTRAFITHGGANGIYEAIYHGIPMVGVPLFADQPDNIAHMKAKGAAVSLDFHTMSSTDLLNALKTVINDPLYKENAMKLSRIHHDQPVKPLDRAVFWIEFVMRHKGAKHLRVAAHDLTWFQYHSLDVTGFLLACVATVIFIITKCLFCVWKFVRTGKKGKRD
Procedure, shortened: as §1

UGT1A7 = biological target: T4, UGT1A7 (Homo sapiens, UniProt Q9HAW7); experiment: Screening of recombinant UGT1A7 for glucuronidation activity
T4 sequence (Q9HAW7 26-530): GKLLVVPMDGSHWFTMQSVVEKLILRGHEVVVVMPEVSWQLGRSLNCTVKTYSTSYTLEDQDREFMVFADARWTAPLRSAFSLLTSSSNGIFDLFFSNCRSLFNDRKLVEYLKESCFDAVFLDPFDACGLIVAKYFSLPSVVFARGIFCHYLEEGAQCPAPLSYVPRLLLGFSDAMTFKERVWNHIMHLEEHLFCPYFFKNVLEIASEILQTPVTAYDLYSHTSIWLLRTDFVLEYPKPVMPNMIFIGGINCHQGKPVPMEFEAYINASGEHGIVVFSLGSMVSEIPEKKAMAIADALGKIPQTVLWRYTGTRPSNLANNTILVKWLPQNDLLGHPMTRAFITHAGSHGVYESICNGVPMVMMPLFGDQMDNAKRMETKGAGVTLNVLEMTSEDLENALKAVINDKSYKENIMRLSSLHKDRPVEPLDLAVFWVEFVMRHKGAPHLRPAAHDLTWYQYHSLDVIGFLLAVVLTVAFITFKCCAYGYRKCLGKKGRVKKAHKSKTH
Procedure, shortened: as §1

UGT1A10 = biological target: T5, UGT1A10 (Homo sapiens, UniProt Q9HAW8); experiment: Screening of recombinant UGT1A10 for glucuronidation activity
T5 sequence (Q9HAW8 26-530): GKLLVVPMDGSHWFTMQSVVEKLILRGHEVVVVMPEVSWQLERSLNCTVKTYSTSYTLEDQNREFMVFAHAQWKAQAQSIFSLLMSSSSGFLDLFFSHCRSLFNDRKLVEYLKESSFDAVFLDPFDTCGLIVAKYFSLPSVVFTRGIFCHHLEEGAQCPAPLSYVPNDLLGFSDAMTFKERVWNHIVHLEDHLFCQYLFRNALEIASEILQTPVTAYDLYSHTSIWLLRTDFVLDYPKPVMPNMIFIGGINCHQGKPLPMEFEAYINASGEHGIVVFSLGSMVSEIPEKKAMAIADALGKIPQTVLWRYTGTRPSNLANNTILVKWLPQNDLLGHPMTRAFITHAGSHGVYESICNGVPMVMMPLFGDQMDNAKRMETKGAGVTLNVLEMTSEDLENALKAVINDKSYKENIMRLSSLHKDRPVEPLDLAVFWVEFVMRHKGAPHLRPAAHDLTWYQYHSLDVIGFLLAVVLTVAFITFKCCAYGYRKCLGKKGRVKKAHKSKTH
Procedure, shortened: as §1

Compound	glucuronidation activity (glucuronide formed) (UGT1A1)	glucuronidation activity (glucuronide formed) (UGT2B15)	glucuronidation activity (glucuronide formed) (UGT2B4)	glucuronidation activity (glucuronide formed) (UGT1A7)	glucuronidation activity (glucuronide formed) (UGT1A10)
COc1cc(/C=C/c2cc([N+](=O)[O-])c(O)c([N+](=O)[O-])c2)cc(OC)c1 [DNR-1, (E)-4-(3,5-dimethoxystyryl)-2,6-dinitrophenol]	No activity	No activity	No activity	No activity	No activity
COc1ccc(/C=C(/C(=O)O)c2cc(OC)c(OC)c(OC)c2)cc1O [NI-12a, (E)-3-(3-hydroxy-4-methoxyphenyl)-2-(3,4,5-trimethoxyphenyl)acrylic acid]	only the carboxyl metabolite			only the hydroxyl metabolite	only the hydroxyl metabolite
COc1ccc(C=Cc2cc(OC)cc(OC)c2/C=N/O)cc1 [NI-ST-05, (E)-2,4-dimethoxy-6-(4-methoxystyryl)benzaldehyde oxime]	catalyzed the formation of the C=N–O-glucuronide	inactive	inactive	inactive	catalyzed the formation of the C=N–O-glucuronide
